The source of these data is ChEMBL document CHEMBL1133124, “N(2)-Aroylanthranilamide inhibitors of human factor Xa” (J Med Chem, 2000).

The target in this assay is Coagulation factor X (Homo sapiens) (UniProt P00742). Nature of the assay: Binding affinity for coagulation factor X as apparent association constant (Kass) derived from protease inhibition kinetics. In outline:
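Human fXa, 3.2 nM final, in tris/NaCl buffer pH 7.4 with HSA; inhibitor added in MeOH, then chromogenic substrate (0.3 mM stock in water) to start hydrolysis; rates read at 405 nm. Four to eight inhibitor concentrations, n = 3 each.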

Bounds are passed on as bounds.

Chain of Coagulation factor X (Homo sapiens) (P00742 41-179 limits assumed): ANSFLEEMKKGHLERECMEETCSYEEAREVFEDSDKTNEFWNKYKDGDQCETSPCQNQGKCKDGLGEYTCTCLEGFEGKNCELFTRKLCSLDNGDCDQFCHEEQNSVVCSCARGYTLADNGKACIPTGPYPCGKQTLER
Chain of Coagulation factor X (Homo sapiens) (P00742 235-488 limits assumed): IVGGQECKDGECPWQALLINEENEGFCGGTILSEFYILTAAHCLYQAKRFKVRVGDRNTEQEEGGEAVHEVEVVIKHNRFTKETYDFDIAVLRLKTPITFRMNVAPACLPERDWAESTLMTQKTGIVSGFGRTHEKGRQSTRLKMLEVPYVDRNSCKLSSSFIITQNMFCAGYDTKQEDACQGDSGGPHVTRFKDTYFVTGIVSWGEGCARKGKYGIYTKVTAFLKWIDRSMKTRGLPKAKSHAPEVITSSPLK

Regarding `COc1ccc(NC(=O)c2ccc(NC(C)=O)cc2NC(=O)c2ccc(C(C)(C)C)cc2)cc1`, the K ass was 2.2e+06 l M-1.

On to `COc1ccc(NC(=O)c2ccccc2NC(=O)c2cccc(Cl)c2)cc1`, for which the K ass is 30000 l M-1.

As to `Cc1ccc(NC(=O)c2ccccc2NC(=O)c2ccc(C(C)(C)C)cc2)cc1`, the K ass was 3.4e+06 l M-1.

In the case of `CC(C)(C)c1ccc(C(=O)Nc2ccccc2C(=O)Nc2ccc(OC(F)(F)F)cc2)cc1`, the K ass was < 1000 l M-1.

As for `COc1ccc(NC(=O)c2ccccc2NC(=O)c2ccc(C(C)C)cc2)cc1`, the K ass was 7e+06 l M-1.

For `COc1ccc(NC(=O)c2ccc(NC(=O)CCC(=O)O)cc2NC(=O)c2ccc(N(C)C)cc2)cc1`, the K ass is 9.6e+06 l M-1.

Consider `COc1ccc(NC(=O)c2ccccc2NC(=O)c2ccc(C(C)O)cc2)cc1` (centres undefined), for which the K ass is 400000 l M-1.

Consider `COc1ccc(NC(=O)c2ccc([N+](=O)[O-])cc2NC(=O)c2ccc(C(C)(C)C)cc2)cc1`, for which the K ass was 80000 l M-1.

Take `COc1ccc(OCc2ccccc2NC(=O)c2ccc(OC)cc2)cc1`: the K ass is 30000 l M-1.

On to `CC(C)(C)c1ccc(C(=O)Nc2ccccc2C(=O)Nc2ccc(F)cc2)cc1`, for which the K ass is 110000 l M-1.

Consider `CC(C)(C)c1ccc(C(=O)Nc2ccccc2C(=O)Nc2ccc(C(F)(F)F)cc2)cc1`, for which the K ass is 1000 l M-1.

Consider `COc1ccc(NC(=O)c2ccccc2NC(=O)c2ccc(C(C)(C)C)cc2)cc1`, for which the K ass is 4.7e+06 l M-1.

`CC(C)(C)c1ccc(C(=O)Nc2ccccc2C(=O)Nc2ccc(Cl)cc2)cc1`: the K ass was 490000 l M-1.

Turning to `COc1ccc(NC(=O)c2ccccc2NC(=O)c2ccc(C(N)=O)cc2)cc1`, the K ass was 1.12e+06 l M-1.

For `COc1ccc(NC(=O)c2ccccc2NC(=O)c2cccc(C)c2)cc1`, the K ass is 30000 l M-1.

As for `COc1ccc(NC(=O)c2ccc(NS(=O)(=O)c3ccccc3)cc2NC(=O)c2ccc(C(C)(C)C)cc2)cc1`, the K ass is 620000 l M-1.

For the molecule `COc1ccc(NC(=O)c2cc(NS(C)(=O)=O)ccc2NC(=O)c2ccc(N(C)C)cc2)cc1`, the K ass was 5.79e+07 l M-1.

Turning to `COc1ccc(NC(=O)c2cc(NS(=O)(=O)c3ccccc3)ccc2NC(=O)c2ccc(C(C)(C)C)cc2)cc1`, the K ass was 4.9e+06 l M-1.

As for `COc1ccc(NC(=O)c2ccc(NC(=O)CCC(=O)O)cc2NC(=O)c2ccc(C(C)(C)C)cc2)cc1`, the K ass was 9.6e+06 l M-1.

In the case of `COc1ccc(NC(=O)c2ccccc2NC(=O)c2ccc(C(F)(F)F)cc2)cc1`, the K ass is 90000 l M-1.

For `COc1ccc(NC(=O)c2cc(N)ccc2NC(=O)c2ccc(N(C)C)cc2)cc1`, the K ass is 7e+06 l M-1.

For `COc1ccc(NC(=O)c2ccccc2NC(=O)c2ccc(C(C)=O)cc2)cc1`, the K ass is 450000 l M-1.

For `CC(C)(C)c1ccc(C(=O)Nc2ccccc2C(=O)Nc2ccccc2)cc1`, the K ass is 460000 l M-1.

Consider `COc1ccc(NC(=O)c2ccccc2NC(=O)c2ccc(C)cc2)cc1`, for which the K ass was 1.8e+06 l M-1.

For the molecule `COc1ccc(NC(=O)c2cc(NC(=O)CCC(=O)O)ccc2NC(=O)c2ccc(N(C)C)cc2)cc1`, the K ass was 400000 l M-1.

For `COc1ccc(C(=O)Nc2ccccc2C(=O)Nc2ccc(C(C)(C)C)cc2)cc1`, the K ass was 30000 l M-1.

`COc1ccc(NC(=O)c2ccc(N)cc2NC(=O)c2ccc(N(C)C)cc2)cc1`: the K ass is 2.27e+07 l M-1.

Take `COc1ccc(NC(=O)c2cc(NC(C)=O)ccc2NC(=O)c2ccc(C(C)(C)C)cc2)cc1`: the K ass is 40000 l M-1.

For `COc1ccc(NC(=O)c2ccccc2NC(=O)c2ccc(Cl)cc2)cc1`, the K ass was 270000 l M-1.

As to `COc1ccc(NC(=O)c2ccccc2NC(=O)c2ccc(Cl)c(Cl)c2)cc1`, the K ass was 10000 l M-1.

In the case of `COc1ccc(NC(=O)c2cc(NS(C)(=O)=O)ccc2NC(=O)c2ccc(C(C)(C)C)cc2)cc1`, the K ass is 1.35e+07 l M-1.

As for `CCOc1ccc(C(=O)Nc2ccccc2C(=O)Nc2ccc(OC)cc2)cc1`, the K ass is 1e+06 l M-1.

For `COc1ccc(NC(=O)c2ccc(N)cc2NC(=O)c2ccc(C(C)(C)C)cc2)cc1`, the K ass was 6.3e+06 l M-1.

For `COc1ccc(/C=C/c2ccccc2NC(=O)c2ccc(OC)cc2)cc1`, the K ass was 30000 l M-1.

For `COc1ccc(NC(=O)c2ccc(NS(C)(=O)=O)cc2NC(=O)c2ccc(C(C)(C)C)cc2)cc1`, the K ass was 3.9e+06 l M-1.

`COc1ccc(CCc2ccccc2NC(=O)c2ccc(OC)cc2)cc1`: the K ass was < 1000 l M-1.

As for `CC(C)(C)c1ccc(C(=O)Nc2ccccc2C(=O)Nc2ccc(Br)cc2)cc1`, the K ass was 220000 l M-1.

As for `COc1ccc(C(=O)Nc2ccccc2NC(=O)c2ccc(OC)cc2)cc1`, the K ass is 1.3e+06 l M-1.

For the molecule `CCc1ccc(NC(=O)c2ccccc2NC(=O)c2ccc(C(C)(C)C)cc2)cc1`, the K ass is 1000 l M-1.

As for `COc1ccc(NC(=O)c2ccccc2NC(=O)c2ccc(OC)cc2)cc1`, the K ass was 1.2e+06 l M-1.

Regarding `COc1ccc(C(=O)Nc2ccccc2NC(=O)c2ccc(N(C)C)cc2)cc1`, the K ass was 1.87e+07 l M-1.

Regarding `COc1ccc(NC(=O)c2ccccc2NC(=O)c2ccc(N(C)C)cc2)cc1`, the K ass is 2.01e+07 l M-1.

On to `COc1ccc(NC(=O)c2ccc(NS(C)(=O)=O)cc2NC(=O)c2ccc(N(C)C)cc2)cc1`, for which the K ass was 8e+06 l M-1.

Take `COc1ccc(NC(=O)c2cc([N+](=O)[O-])ccc2NC(=O)c2ccc(C(C)(C)C)cc2)cc1`: the K ass was 2.1e+06 l M-1.

For `COc1ccc(NC(=O)c2ccccc2NC(=O)c2cccc(N(C)C)c2)cc1`, the K ass was 90000 l M-1.

As to `COc1ccc(NC(=O)c2cc(N)ccc2NC(=O)c2ccc(C(C)(C)C)cc2)cc1`, the K ass is 2.5e+06 l M-1.

For `COc1ccc(NC(=O)c2ccccc2NC(=O)c2ccc(C(C)(C)O)cc2)cc1`, the K ass is 480000 l M-1.

For `COc1ccc(NC(=O)c2ccccc2C(=O)Nc2ccc(OC)cc2)cc1`, the K ass is 70000 l M-1.

On to `COc1ccc(NC(=O)c2cc(NC(=O)CCC(=O)O)ccc2NC(=O)c2ccc(C(C)(C)C)cc2)cc1`, for which the K ass is 150000 l M-1.
